These results are taken from ChEMBL document CHEMBL2424586, “Polyoxygenated cinnamoylcoumarins as conformationally constrained analogs of cytotoxic diarylpentanoids: synthesis and biological activity” (Eur J Med Chem, 2013).

The subject of assay [1] is K562. In words: Cytotoxicity against human K562 cells after 72 hrs by MTT assay. Format: functional, cell-based. The following applies: K562, 72 h. An outline of the steps:
(§1)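 MCF-7 grown as monolayer, K562 and MOLT-4 in suspension; seeded at 30,000, 40,000 and 40,000 cells/ml respectively and incubated overnight at 37 °C. Compounds dissolved in DMSO, diluted in medium, final DMSO ≤0.5%; cisplatin as reference.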

Assay [2] can be described thus: Antioxidant activity assessed as ferric ion reducing ability after 20 mins by FRAP assay. Format: functional. The procedure, abridged:
(§2)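 FRAP reagent: acetate buffer (300 mM, pH 3.6), TPTZ (10 mM in 40 mM HCl) and FeCl3 (20 mM) at 10:1:1, diluted to 1/3 with methanol and pre-warmed to 37 °C. Diluted compound added, 20 min at 37 °C, A593. Values read from FeSO4·7H2O calibration curve; quercetin as reference.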

For assay [3], the system named is MOLT-4. Briefly: Cytotoxicity against human MOLT4 cells after 72 hrs by MTT assay. Format: functional, cell-based. Conditions: MOLT-4, 72 h. An outline of the steps:
as §1

In assay [4] the test system is MCF7. Briefly: Cytotoxicity against human MCF7 cells after 72 hrs by MTT assay. Format: functional, cell-based. Conditions: MCF7, 72 h. The procedure, abridged: as §1
Assay [5] concerns Radical scavenging activity. Briefly: Antioxidant activity assessed as DPPH free radical scavenging activity after 30 mins. Format: functional.
For assay [6], the species on record is Rattus norvegicus. Briefly: Reduction of total thiol content in Wistar rat liver mitochondria after 1 hr by DTNB method. Format: functional. The procedure, abridged: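 Wistar rat liver mitochondria isolated by differential centrifugation (1500 × g, then 10,000 × g, 10 min, 4 °C) and suspended in Tris-HCl 0.05 M/sucrose 0.25 M/KCl/MgCl2/Na2HPO4, pH 7.4. Protein by Bradford. Mitochondria (1 mg/mL) exposed 1 h to compound, then total thiols measured by DTNB at 412 nm against a GSH standard curve; mean ± SD, n = 3.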

Assay [7] is described as follows: Antioxidant activity assessed as ferric ion reducing ability after 20 mins by FRAP assay relative to quercetin. The class given is functional. An outline of the steps: as §2

As for `COc1cccc(/C=C/C(=O)c2cc3cc(OCc4ccccc4)ccc3oc2=O)c1OC`, the IC50 in assay [1] was found to be 48.9 µM; in assay [3] it was 23.6 µM; in assay [4], 21.3 µM; in assay [5], 1270 µM. The Activity in assay [2] amounted to 4.4 mM.
For the compound `O=c1c(O)c(-c2ccc(O)c(O)c2)oc2cc(O)cc(O)c12` [QUERCETIN], the Activity in assay [2] is 87.1 mM. For the same compound, the concentration for half-maximal inhibition (IC50) in assay [5] stood at 8.12 µM.
As for `COc1cccc(COc2ccc3cc(C(=O)/C=C/c4ccc5c(c4)OCO5)c(=O)oc3c2)c1`, the IC50 in assay [1] was 22.8 µM; in assay [3], more than 100 µM; in assay [4], more than 100 µM; in assay [5], 460 µM. For the same compound, the Activity in assay [2] came out at 7.5 mM.
`COc1ccc(/C=C/C(=O)c2cc3ccc(OCc4cccc(OC)c4)cc3oc2=O)cc1`: the IC50 in assay [1] was more than 100 µM; in assay [3] it was more than 100 µM; in assay [4], more than 100 µM; in assay [5], 930 µM. In addition, the Activity in assay [2] worked out at 14.3 mM.
As for `COc1cc(/C=C/C(=O)c2cc3cc(OCc4ccccc4)ccc3oc2=O)cc(OC)c1OC`, the IC50 in assay [1] was 66.4 µM; in assay [3] it was 10.3 µM; in assay [4], 26.5 µM; in assay [5] it was 1150 µM. In assay [2], the Activity was determined as 8.1 mM.
As for `COc1cccc(COc2ccc3cc(C(=O)/C=C/c4ccccc4)c(=O)oc3c2)c1`, the IC50 in assay [1] is more than 100 µM; in assay [3], more than 100 µM; in assay [4], 33.7 µM; in assay [5], 890 µM. For the same compound, the Activity in assay [2] came out at 10.4 mM.
On to `O=C(/C=C/c1ccc2c(c1)OCO2)c1cc2cc(O)ccc2oc1=O`, for which the IC50 in assay [1] worked out at 14.6 µM; in assay [3], 2 µM; in assay [4], 9.7 µM; in assay [5] it was 480 µM. The Activity in assay [2] worked out at 15.3 mM.
On to `COC(=O)c1ccc(/C=C/C(=O)c2cc3ccc(O)cc3oc2=O)cc1`, for which the IC50 in assay [1] was 4.4 µM; in assay [3], 3.7 µM; in assay [4], 5.5 µM.
Turning to `COc1cccc(COc2ccc3cc(C(=O)/C=C/c4ccc(C)cc4)c(=O)oc3c2)c1`, the IC50 was more than 50 µM in assay [1], more than 50 µM in assay [3], more than 50 µM in assay [4] and 2630 µM in assay [5]. The Activity in assay [2] was determined as 6.6 mM.
For the compound `COc1cc(/C=C/C(=O)c2cc3ccc(O)cc3oc2=O)cc(OC)c1OC`, the IC50 in assay [1] is 7.3 µM; in assay [3] it was 3.8 µM; in assay [4] it was 8.8 µM; in assay [5] it was 190 µM. For the same compound, the results for the Activity in assay [2] and in assay [6] were 8.7 mM and “Dose-dependent effect”, respectively.
For `COc1cccc(COc2ccc3cc(C(=O)/C=C/c4cccc(OC)c4OC)c(=O)oc3c2)c1`, the 50% inhibitory concentration (IC50) is 45.5 µM in assay [1], 22.8 µM in assay [3], 35.1 µM in assay [4] and 720 µM in assay [5]. Moreover, the Activity in assay [2] was found to be 7.6 mM.
As to `COc1cccc(/C=C/C(=O)c2cc3cc(O)ccc3oc2=O)c1OC`, the IC50 in assay [1] was determined as 17.3 µM; in assay [3], 6.7 µM; in assay [4] it was 8.8 µM; in assay [5], 160 µM. Also, the Activity in assay [2] amounted to 25.7 mM. The fold change (FC) in assay [7] worked out at 0.3.
Turning to `COc1cc(/C=C/C(=O)c2cc3cc(O)ccc3oc2=O)cc(OC)c1OC`, the concentration for half-maximal inhibition (IC50) in assay [1] was found to be 8.8 µM; in assay [3], 3.9 µM; in assay [4], 10.9 µM; in assay [5], 180 µM. Besides, the Activity in assay [2] was 9.6 mM.
With `COc1cccc(COc2ccc3cc(C(=O)/C=C/c4ccc(Cl)cc4Cl)c(=O)oc3c2)c1`, the Activity in assay [2] is 7.1 mM. In addition, the half-maximal inhibitory concentration (IC50) in assay [5] was 480 µM.
In the case of `COc1cccc(/C=C/C(=O)c2cc3ccc(O)cc3oc2=O)c1OC`, the 50% inhibitory concentration (IC50) in assay [1] was 14.6 µM; in assay [3], 7 µM; in assay [4], 16.6 µM; in assay [5], 150 µM. Further, the Activity in assay [2] is 25.2 mM; in assay [6], “Dose-dependent effect”. Besides, in assay [7], the fold change (FC) was found to be 0.3.
In the case of `COc1cccc(COc2ccc3cc(C(=O)/C=C/c4c(Cl)cccc4Cl)c(=O)oc3c2)c1`, the 50% inhibitory concentration (IC50) was determined as 15.6 µM in assay [1], 12.5 µM in assay [3], 10.1 µM in assay [4] and 940 µM in assay [5]. Also, the Activity in assay [2] turned out to be 5.3 mM.
On to `COc1cccc(COc2ccc3cc(C(=O)/C=C/c4cc(OC)ccc4OC)c(=O)oc3c2)c1`, for which the IC50 is 35.1 µM in assay [1], 13.8 µM in assay [3], more than 100 µM in assay [4] and 750 µM in assay [5]. For the same compound, in assay [2], the Activity was 9.5 mM.
As for `O=C(/C=C/c1ccc2c(c1)OCO2)c1cc2cc(OCc3ccccc3)ccc2oc1=O`, the IC50 in assay [1] is more than 50 µM; in assay [3], more than 50 µM; in assay [4], more than 50 µM; in assay [5] it was 570 µM. The Activity in assay [2] came out at 12.6 mM.
Take `O=C(/C=C/c1ccc2c(c1)OCO2)c1cc2ccc(O)cc2oc1=O`: the half-maximal inhibitory concentration (IC50) in assay [1] is 31.7 µM; in assay [3], 26.2 µM; in assay [4], 38.9 µM; in assay [5], 540 µM. Besides, in assay [2], the Activity stood at 13.7 mM.
As to `COC(=O)c1ccc(/C=C/C(=O)c2cc3cc(O)ccc3oc2=O)cc1`, the IC50 came to 15.8 µM in assay [1], 7.1 µM in assay [3] and 1.3 µM in assay [4].
